Values after ≈ are worked out from the molar mass of the structure shown. Active and inactive are the calls of the source. No cut-off for these calls is given here. Starred links: 1 amine or outer side, 2 acyl side, 3 side chain; linkers in the order of their positions; H or OH if unused. Positions of bridges follow the written chain, without caps; N, C: chain ends. Non-standard residues stand in square brackets, D forms with d. Residues, ends and D or L forms follow the SMILES beside them. *: point of attachment. pTerphenylCO(4''-OnC5H11) = CCCCCOc1ccc(-c2ccc(-c3ccc(C(=O)*)cc3)cc2)cc1; Orn(4R-OH,5R-OH) = O=C([C@H](C[C@@H](O)[C@@H](O)N[*:3])N[*:1])[*:2]; hTyr(3S-OH,4S-OH) = N[C@H](C(=O)O)[C@H](O)[C@@H](O)c1ccc(O)cc1; Pro(3S-OH,4S-Me) = C[C@H]1CN[C@H](C(=O)O)[C@H]1O; Hyp = O=C(O)[C@@H]1C[C@@H](O)CN1
Tests used:
Nakaseomyces glabratus [1] = test: Antifungal activity against Candida glabrata 5376 infected in neutropenic ICR/Swiss mouse candidiasis model assessed as dose required for 1-log10 reduction in […] per kidney administered intraperitoneally every 48 hrs up to 4 days measured per 96 hrs; type: functional
Procedure, shortened: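 Neutropenic ICR/Swiss mice infected i.v. with the strain; therapy began 2 h later. Total doses of 1.25–320 mg/kg/96 h were given i.p. as 1, 2, 4 or 6 doses (q96h, q48h, q24h, q16h), three mice per regimen. Kidney CFU were counted after 4 days. Effect is the change from untreated controls at the end of therapy.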

Candida albicans [2] = test: Antifungal activity against Candida albicans 98-210 infected in neutropenic ICR/Swiss mouse candidiasis model assessed as dose required to maintain […] of 3.81 +/- 0.33 log10CFU per kidney administered intraperitoneally every 24 hrs up to 4 days measured per 24 hrs; type: functional
Procedure, shortened: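 Neutropenic mice (cyclophosphamide sc on days −4, −1 and +2) were infected iv 2 h before therapy. Five total doses from 0.078 to 20 mg/kg/24 h were given ip q24h for 4 days, three mice per regimen. Kidney CFU were measured at the end of therapy. Static and 1-log-kill doses were derived from a Hill sigmoid dose-effect fit.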

Nakaseomyces glabratus [3] = test: Antifungal activity against Candida glabrata 32930 infected in neutropenic ICR/Swiss mouse candidiasis model assessed as dose required to maintain […] of 1.83 +/- 0.54 log10CFU per kidney administered intraperitoneally every 24 hrs up to 4 days measured per 24 hrs; type: functional
Nakaseomyces glabratus [4] = test: Antifungal activity against Candida glabrata 5376 infected in neutropenic ICR/Swiss mouse candidiasis model assessed as reduction of […] in kidney at 1.25 mg/kg, ip administered 2 hrs postinfection as single dose measured within 1 to 4 hrs post dosing by time-kill assay; type: functional, organism-based; set-up: dose 1.25 mg/kg
Procedure, shortened: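 Neutropenic mice given a single ip dose (1.25, 5 or 20 mg/kg) 2 h after tail-vein infection. Kidneys from 3 mice per time point collected nine times over 96 h. Homogenates serially diluted 1:10 and plated on SDA, 24 h at 35°C. Detection limit 100 CFU/ml.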

Candida albicans [5] = test: Antifungal activity against Candida albicans K-1 infected in neutropenic ICR/Swiss mouse candidiasis model assessed as suppression of fungal regrowth at 5 mg/kg, ip administered 2 hrs postinfection as single dose by time-kill assay; type: functional, organism-based; set-up: dose 5 mg/kg
Procedure, shortened: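 Single ip dose (20, 5 or 1.25 mg/kg) given 2 h after iv infection of neutropenic mice with K-1. Three treated and three control mice were sampled at intervals over 96 h for kidney CFU. PAFE is the time for treated burden to rise 1 log10 after serum levels fall below MIC, minus the same time in controls. Free drug was taken as 1%.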

Candida albicans [6] = test: Antifungal activity against Candida albicans K-1 infected in neutropenic ICR/Swiss mouse candidiasis model assessed as suppression of fungal regrowth at 1.25 mg/kg, ip administered 2 hrs postinfection as single dose by time-kill assay; type: functional, organism-based; set-up: dose 1.25 mg/kg
Procedure, shortened: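 Single ip dose of 1.25, 5 or 20 mg/kg given 2 h after iv infection of neutropenic mice. Groups of 3 treated and 3 control mice sampled at 1–24 h intervals over 96 h. Kidney homogenates plated on SDA, 24 h at 35°C. PAFE = time for treated burden to rise 1 log10 CFU/kidney after serum level fell below MIC, minus the same time in controls.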

Nakaseomyces glabratus [7] = test: Antifungal activity against Candida glabrata 5376 infected in neutropenic ICR/Swiss mouse candidiasis model assessed as prolongation of fungal growth suppression at 20 mg/kg, ip administered 2 hrs postinfection as single dose by time-kill assay; type: functional; conditions: route intraperitoneal
Procedure, shortened: (§1)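 Neutropenic mice were infected i.v. and 2 h later given a single i.p. dose (1.25, 5 or 20 mg/kg). Groups of three treated and three control mice were killed at intervals over 96 h, and kidney CFU were counted on SDA (limit 100 CFU/ml). The post-antifungal effect is t − c: the time for a 1 log10 CFU/kidney increase once serum levels fall below the MIC in treated mice, minus the same time in controls.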

Serum = test: Fraction unbound in Candida glabrata 5376-infected neutropenic ICR/Swiss mouse serum at 1.25 mg/kg, ip administered 2 hrs postinfection as single dose; type: ADME, organism-based; set-up: dose 1.25 mg/kg, route intraperitoneal; conditions: in vivo
Nakaseomyces glabratus [8] = test: Antifungal activity against Candida glabrata 513 assessed as partial growth inhibition after 24 hrs by CLSI end point method; type: functional; conditions: Nakaseomyces glabratus, 513, 24 h
Procedure, shortened: (§2)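 Two end points were read against the drug-free control well: partial growth inhibition (the CLSI end point) and complete inhibition. Run in duplicate on four separate occasions; the value is the mean. Drug stock was made in DMSO and diluted in 0.9% NaCl.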

Candida albicans [9] = test: Antifungal activity against Candida albicans 98-17 infected in neutropenic ICR/Swiss mouse candidiasis model assessed as fungal count per kidney administered 2 hrs postinfection measured up to 48 hrs; type: functional
Procedure, shortened: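 Untreated neutropenic mice infected via the tail vein (inoculum about 6.1 log10 CFU/ml, 0.1 ml). Growth is the rise in kidney CFU over 48 h. Kidneys were homogenised, serially diluted 1:10 and plated on SDA for 24 h at 35°C. Mean of three mice.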

Candida tropicalis = test: Antifungal activity against Candida tropicalis 98-234 infected in neutropenic ICR/Swiss mouse candidiasis model assessed as fungal count per kidney administered 2 hrs postinfection measured up to 48 hrs; type: functional
Procedure, shortened: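 Untreated neutropenic ICR/Swiss female mice infected iv via lateral tail vein (0.1 ml, 6.1 ± 0.51 log10 CFU/ml); kidneys homogenised, serially diluted 1:10 and plated on SDA, counted after 24 h at 35°C; growth in kidneys over 48 h, mean CFU per kidney of three mice, detection limit 100 CFU/ml.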

Nakaseomyces glabratus [10] = test: Antifungal activity against Candida glabrata 513 infected in neutropenic ICR/Swiss mouse candidiasis model assessed as fungal count per kidney administered 2 hrs postinfection measured up to 48 hrs; type: functional
Procedure, shortened: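 Female ICR/Swiss mice (23–27 g) made neutropenic with cyclophosphamide s.c. (150 mg/kg day −4, 100 mg/kg day −1, 100 mg/kg day +2). Infected by tail vein with 0.1 ml inoculum (~6.1 log10 CFU/ml). Kidneys of untreated mice were homogenised and plated on SDA for 24 h at 35°C. Growth over 48 h is given as log10 CFU/kidney.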

Nakaseomyces glabratus [11] = test: Antifungal activity against Candida glabrata 5592 assessed as complete growth inhibition after 24 hrs by CLSI end point method; type: functional; conditions: Nakaseomyces glabratus, 5592, 24 h; procedure, shortened: as §2
[12] = Elimination half life in serum of neutropenic ICR/Swiss mouse candidiasis model at 5 mg/kg, ip by reverse-phase high-pressure liquid chromatography; type: ADME, organism-based; set-up: dose 5 mg/kg, route intraperitoneal; conditions: read-out: beta t1/2 (converted)
Procedure, shortened: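 Infected neutropenic ICR/Swiss mice given single ip doses (5, 20 or 80 mg/kg; 0.2 ml); serum from three isoflurane-anaesthetised mice at 1, 4, 8, 12, 24 and 48 h, stored at −80°C, assayed by reverse-phase HPLC with fluorescence detection, loratadine internal standard, linear 10–50,000 ng/ml. Noncompartmental analysis; half-life by nonlinear least squares.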

Nakaseomyces glabratus [13] = test: Antifungal activity against Candida glabrata 5376 infected in neutropenic ICR/Swiss mouse candidiasis model assessed as reduction of […] in kidney at 20 mg/kg, ip administered 2 hrs postinfection as single dose measured after 96 hrs post dosing by time-kill assay; type: functional, organism-based; set-up: dose 20 mg/kg; procedure, shortened: as §1

SMILES: CCCCCOc1ccc(-c2ccc(-c3ccc(C(=O)N[C@H]4C[C@@H](O)[C@@H](O)NC(=O)[C@@H]5[C@@H](O)[C@@H](C)CN5C(=O)[C@H]([C@@H](C)O)NC(=O)[C@H]([C@H](O)[C@@H](O)c5ccc(O)cc5)NC(=O)[C@@H]5C[C@@H](O)CN5C(=O)[C@H]([C@@H](C)O)NC4=O)cc3)cc2)cc1 [ANIDULAFUNGIN] ({pTerphenylCO(4''-OnC5H11)}-[Orn(4R-OH,5R-OH)]T[Hyp][hTyr(3S-OH,4S-OH)]T[Pro(3S-OH,4S-Me)]; lactam 1-C)
- Activity (Nakaseomyces glabratus [1]): 27.4 mg/kg
- Activity (Candida albicans [2]): 3.37 mg/kg
- Activity (Nakaseomyces glabratus [3]): 1.58 mg/kg
- Activity (Nakaseomyces glabratus [4]): Active
- Activity (Candida albicans [5]): Active
- Activity (Candida albicans [6]): Active
- Activity (Nakaseomyces glabratus [7]): 67 h
- Fu (Serum): 1%
- MIC (Nakaseomyces glabratus [8]): 0.06 mg/L (≈ 0.0526 µM)
- log10cfu (Candida albicans [9]): 4.3
- log10cfu (Candida tropicalis): 3.84
- log10cfu (Nakaseomyces glabratus [10]): 2.43
- MIC (Nakaseomyces glabratus [11]): 0.12 mg/L (≈ 0.105 µM)
- half-life [12]: 14.8 h
- Activity (Nakaseomyces glabratus [13]): Active

— ChEMBL document CHEMBL1153564 (Antimicrob Agents Chemother, 2008)
